Data published in ChEMBL document CHEMBL1811814, “Synthesis and evaluation of indole, pyrazole, chromone and pyrimidine based conjugates for tumor growth inhibitory activities--development of highly efficacious cytotoxic agents” (Eur J Med Chem, 2010).

What was measured:
Assay type in all cases: functional
Parameters in all cases: scale not given: the % may be the effect or the level left
SF-539 = experiment: Growth inhibition of human SF539 cells assessed tumor cell growth at 10^-5 M
Procedure, shortened: (§1)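 NCI 60-human-tumor-cell-line panel screen. Each compound was tested at a single concentration of 10^-5 M, and percent growth of tumor cells was recorded for each cell line. Growth inhibition was expressed from these percent-growth values.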

CCRF-CEM = experiment: Growth inhibition of human CCRF-CEM cells assessed tumor cell growth at 10^-5 M; procedure, shortened: as §1
SW-620 = experiment: Growth inhibition of human SW620 cells assessed tumor cell growth at 10^-5 M
Procedure, shortened: (§2)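 Single-dose screen at 10^-5 M across the 60 human tumor cell line panel, run to NCI standards. The value is the percent growth of each cell line in the presence of compound. Compounds active at this dose moved on to five-concentration testing (10^-4 to 10^-8 M).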

HL-60(TB) = experiment: Growth inhibition of human HL-60(TB) cells assessed tumor cell growth at 10^-5 M
Procedure, shortened: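 HL-60(TB), part of the 60-line panel, tested at a single concentration of 10^-5 M. The read-out is percent tumor cell growth relative to untreated growth.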

SN12C = experiment: Growth inhibition of human SN12C cells assessed tumor cell growth at 10^-5 M; procedure, shortened: as §1
NCI-H23 = experiment: Growth inhibition of human NCI-H23 cells assessed tumor cell growth at 10^-5 M; procedure, shortened: as §1
EKVX = experiment: Growth inhibition of human EKVX cells assessed tumor cell growth at 10^-5 M; procedure, shortened: as §1
NCI-H322M = experiment: Growth inhibition of human NCI-H322M cells assessed tumor cell growth at 10^-5 M; procedure, shortened: as §1
HCT-15 = experiment: Growth inhibition of human HCT15 cells assessed tumor cell growth at 10^-5 M; procedure, shortened: as §1
MDA-MB-435 = experiment: Growth inhibition of human MDA-MB-435 cells assessed tumor cell growth at 10^-5 M; procedure, shortened: as §1
SNB-19 = experiment: Growth inhibition of human SNB19 cells assessed tumor cell growth at 10^-5 M; procedure, shortened: as §2
ACHN = experiment: Growth inhibition of human ACHN cells assessed tumor cell growth at 10^-5 M; procedure, shortened: as §1
SF-268 = experiment: Growth inhibition of human SF268 cells assessed tumor cell growth at 10^-5 M; procedure, shortened: as §1
HT-29 = experiment: Growth inhibition of human HT-29 cells assessed tumor cell growth at 10^-5 M; procedure, shortened: as §1
IGROV-1 = experiment: Growth inhibition of human IGROV1 cells assessed tumor cell growth at 10^-5 M; procedure, shortened: as §1
A549 = experiment: Growth inhibition of human A549 cells assessed tumor cell growth at 10^-5 M; procedure, shortened: as §1
TK-10 = experiment: Growth inhibition of human TK10 cells assessed tumor cell growth at 10^-5 M; procedure, shortened: as §2
M14 = experiment: Growth inhibition of human M14 cells assessed tumor cell growth at 10^-5 M; procedure, shortened: as §1
[1] = Growth inhibition of human Hs 578T cells assessed tumor cell growth at 10^-5 M; procedure, shortened: as §1
HCC 2998 = experiment: Growth inhibition of human HCC2998 cells assessed tumor cell growth at 10^-5 M; procedure, shortened: as §1
KM12 = experiment: Growth inhibition of human KM12 cells assessed tumor cell growth at 10^-5 M; procedure, shortened: as §1
COLO 205 = experiment: Growth inhibition of human COLO205 cells assessed tumor cell growth at 10^-5 M; procedure, shortened: as §1
BT-549 = experiment: Growth inhibition of human BT549 cells assessed tumor cell growth at 10^-5 M; procedure, shortened: as §1
PC-3 = experiment: Growth inhibition of human PC3 cells assessed tumor cell growth at 10^-5 M; procedure, shortened: as §1
SK-MEL-28 = experiment: Growth inhibition of human SK-MEL-28 cells assessed tumor cell growth at 10^-5 M; procedure, shortened: as §1
DU-145 = experiment: Growth inhibition of human DU145 cells assessed tumor cell growth at 10^-5 M; procedure, shortened: as §1
NCI-H522 = experiment: Growth inhibition of human NCI-H522 cells assessed tumor cell growth at 10^-5 M; procedure, shortened: as §1
NCI-H226 = experiment: Growth inhibition of human NCI-H226 cells assessed tumor cell growth at 10^-5 M; procedure, shortened: as §1
HCT-116 = experiment: Growth inhibition of human HCT116 cells assessed tumor cell growth at 10^-5 M; procedure, shortened: as §1
HOP-92 = experiment: Growth inhibition of human HOP92 cells assessed tumor cell growth at 10^-5 M; procedure, shortened: as §1
U-251 = experiment: Growth inhibition of human U251 cells assessed tumor cell growth at 10^-5 M; procedure, shortened: as §2
SF-295 = experiment: Growth inhibition of human SF295 cells assessed tumor cell growth at 10^-5 M; procedure, shortened: as §1
RXF 393 = experiment: Growth inhibition of human RXF393 cells assessed tumor cell growth at 10^-5 M; procedure, shortened: as §1
SK-MEL-2 = experiment: Growth inhibition of human SK-MEL-2 cells assessed tumor cell growth at 10^-5 M; procedure, shortened: as §1
MOLT-4 = experiment: Growth inhibition of human MOLT4 cells assessed tumor cell growth at 10^-5 M; procedure, shortened: as §1
LOX IMVI = experiment: Growth inhibition of human LOXIMVI cells assessed tumor cell growth at 10^-5 M; procedure, shortened: as §1
UACC-62 = experiment: Growth inhibition of human UACC62 cells assessed tumor cell growth at 10^-5 M; procedure, shortened: as §2
786-0 = experiment: Growth inhibition of human 786-0 cells assessed tumor cell growth at 10^-5 M; procedure, shortened: as §1
OVCAR-8 = experiment: Growth inhibition of human OVCAR8 cells assessed tumor cell growth at 10^-5 M; procedure, shortened: as §1
CAKI-1 = experiment: Growth inhibition of human Caki1 cells assessed tumor cell growth at 10^-5 M; procedure, shortened: as §1
MDA-MB-231 = experiment: Growth inhibition of human MDA-MB-231 cells assessed tumor cell growth at 10^-5 M; procedure, shortened: as §1
NCI/ADR-RES = experiment: Growth inhibition of human NCI/ADR-RES cells assessed tumor cell growth at 10^-5 M; procedure, shortened: as §1
HOP-62 = experiment: Growth inhibition of human HOP62 cells assessed tumor cell growth at 10^-5 M; procedure, shortened: as §1
Malme-3M = experiment: Growth inhibition of human MALME-3M cells assessed tumor cell growth at 10^-5 M; procedure, shortened: as §1
SK-MEL-5 = experiment: Growth inhibition of human SK-MEL-5 cells assessed tumor cell growth at 10^-5 M; procedure, shortened: as §1
T47D = experiment: Growth inhibition of human T47D cells assessed tumor cell growth at 10^-5 M; procedure, shortened: as §2
OVCAR-5 = experiment: Growth inhibition of human OVCAR5 cells assessed tumor cell growth at 10^-5 M; procedure, shortened: as §1
UACC-257 = experiment: Growth inhibition of human UACC257 cells assessed tumor cell growth at 10^-5 M; procedure, shortened: as §2
A498 = experiment: Growth inhibition of human A498 cells assessed tumor cell growth at 10^-5 M; procedure, shortened: as §1
OVCAR-3 = experiment: Growth inhibition of human OVCAR3 cells assessed tumor cell growth at 10^-5 M; procedure, shortened: as §1
UO-31 = experiment: Growth inhibition of human UO31 cells assessed tumor cell growth at 10^-5 M; procedure, shortened: as §2
SNB-75 = experiment: Growth inhibition of human SNB75 cells assessed tumor cell growth at 10^-5 M; procedure, shortened: as §2
NCI-H460 = experiment: Growth inhibition of human NCI-H460 cells assessed tumor cell growth at 10^-5 M; procedure, shortened: as §1
MDA-MB-468 = experiment: Growth inhibition of human MDA-MB-468 cells assessed tumor cell growth at 10^-5 M; procedure, shortened: as §1
SK-OV-3 = experiment: Growth inhibition of human SKOV3 cells assessed tumor cell growth at 10^-5 M; procedure, shortened: as §1
K562 = experiment: Growth inhibition of human K562 cells assessed tumor cell growth at 10^-5 M; procedure, shortened: as §1
OVCAR-4 = experiment: Growth inhibition of human OVCAR4 cells assessed tumor cell growth at 10^-5 M; procedure, shortened: as §1
MCF7 = experiment: Growth inhibition of human MCF7 cells assessed tumor cell growth at 10^-5 M; procedure, shortened: as §1

CC1=NN(c2cccc(Cl)c2)C(=O)/C1=C\c1cn(C(=O)c2c(Cl)cccc2Cl)c2ccccc12
Activity (SF-539): 88.35%
Activity (CCRF-CEM): 107.14%
Activity (SW-620): 96.65%
Activity (HL-60(TB)): 95.11%
Activity (SN12C): 100.77%
Activity (NCI-H23): 78.46%
Activity (EKVX): 70.54%
Activity (NCI-H322M): 99.91%
Activity (HCT-15): 102.31%
Activity (MDA-MB-435): 109.08%
Activity (SNB-19): 100.95%
Activity (ACHN): 90.96%
Activity (SF-268): 99.71%
Activity (HT-29): 110.62%
Activity (IGROV-1): 100.26%
Activity (A549): 103.17%
Activity (TK-10): 123.88%
Activity (M14): 88.55%
Activity [1]: 93.53%
Activity (HCC 2998): 87.28%
Activity (KM12): 100.84%
Activity (COLO 205): 105.8%
Activity (BT-549): 95.67%
Activity (PC-3): 93.89%
Activity (SK-MEL-28): 108.69%
Activity (DU-145): 113.79%
Activity (NCI-H522): 87.52%
Activity (NCI-H226): 97.86%
Activity (HCT-116): 93.25%
Activity (HOP-92): 75.93%
Activity (U-251): 111.4%
Activity (SF-295): 96.99%
Activity (RXF 393): 96.55%
Activity (SK-MEL-2): 95.14%
Activity (MOLT-4): 78.5%
Activity (LOX IMVI): 91.86%
Activity (UACC-62): 84.14%
Activity (786-0): 101.2%
Activity (OVCAR-8): 89.79%
Activity (CAKI-1): 89.11%
Activity (MDA-MB-231): 82.49%
Activity (NCI/ADR-RES): 90.21%
Activity (HOP-62): 92.85%
Activity (Malme-3M): 100.66%
Activity (SK-MEL-5): 93.87%
Activity (T47D): 77.75%
Activity (OVCAR-5): 78.09%
Activity (UACC-257): 88.84%
Activity (A498): 102.24%
Activity (OVCAR-3): 105.51%
Activity (UO-31): 75.46%
Activity (SNB-75): 81.76%
Activity (NCI-H460): 102.74%
Activity (MDA-MB-468): 98.04%
Activity (SK-OV-3): 93.9%
Activity (K562): 120.99%
Activity (OVCAR-4): 94.88%
Activity (MCF7): 84.58%
